The text below walks through data of ChEMBL document CHEMBL1124731, “Synthesis and biological activity of novel quaternary ammonium derivatives of alkylglycerols as potent inhibitors of protein kinase C” (J Med Chem, 1990).

Assay [1] has as its target T1, Protein kinase C (PKC) (Homo sapiens) (UniProt O94806+P41743+P17252+P05129+Q05655+P05771+Q05513+Q02156+P24723+Q15139+Q04759). In words: Retained protein kinase C activity in the presence of 1.25 uM compound. In kind it is functional. The method in brief: (§1)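 Assay at pH 7.5, 25 mM Tris, 10 mM MgCl2, 0.1 mM CaCl2, 40 µg/mL histone, 10 µM ATP with [γ-32P]ATP, 20 µg/mL phosphatidylserine, 2.5 µM OAG. Compound added in ethanol before enzyme; 20 min at 30 °C; TCA-precipitated 32P-histone counted; 0.1% ethanol control; duplicates in three trials, fresh enzyme each.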

In assay [2] the target is T1, Protein kinase C (PKC) (Homo sapiens). As to the kind of experiment: Retained protein kinase C activity in the presence of 40 uM compound. In kind it is functional. The method in brief:
as §1

Assay [3] has the same target. As to the kind of experiment: Inhibition of Protein Kinase C purified from HL-60 cells. It counts as cell-free. The method, boiled down: as §1
The target is the same in assay [4]. In words: Retained protein kinase C activity in the presence 2.5 uM compound. In kind it is functional. The method, boiled down:
as §1

The target is the same in assay [5]. In words: Retained protein kinase C activity in the presence of 10 uM compound. It counts as functional. The method, boiled down:
as §1

For assay [6] the target is unchanged. As to the kind of experiment: Retained protein kinase C activity in the presence of 20 uM compound. In kind it is functional. The method, boiled down: as §1
For assay [7] the target is unchanged. In words: Retained protein kinase C activity in the presence of 5 uM compound. In kind it is functional. The method, boiled down:
as §1

`CCCCCCCCCCCCCCCCCC1OCC(C[N+](C)(C)CCCO)O1` (stereo unspecified): the Activity turned out to be 99% in assay [1]; 12% in assay [2]; 99% in assay [4]; 56% in assay [5]; 36% in assay [6]; 61% in assay [7]. The molecule also yielded an ID50 in assay [3] of 13 µM.

As to `CCCCCCCCCCCCCCCCOCC(COCCO)OC` (stereo unspecified), the Activity came out at 98% in assay [1]; 43% in assay [2]; 86% in assay [4]; 66% in assay [5]; 53% in assay [6]; 72% in assay [7]. The ID50 in assay [3] stood at 28 µM.

Consider `CCCCCCCCCCCCCCCCCCOCC(COP(=O)([O-])OCC[N+](C)(C)C)OC` (stereo unspecified), for which the Activity in assay [1] came out at 99%; in assay [2] it was 29%; in assay [4] it was 93%; in assay [5] it was 60%; in assay [6], 40%; in assay [7], 73%. Also, the ID50 in assay [3] was determined as 12 µM.

On to `CCCCCCCCCCCCCCCCSCC(C[N+](C)(C)CCCO)OCC` (stereo unspecified), for which the Activity in assay [1] amounted to 78%; in assay [2] it was 37%; in assay [4], 64%; in assay [5] it was 60%; in assay [6], 59%; in assay [7], 67%. The molecule further gave an ID50 in assay [3] of 26 µM.

Regarding `CCCCCCCCCCCCCCCCOCC(COCC[N+](C)(C)C)OC` (stereo unspecified), the Activity was found to be 92% in assay [1]; 43% in assay [2]; 91% in assay [4]; 73% in assay [5]; 57% in assay [6]; 83% in assay [7]. Further, in assay [3], the ID50 turned out to be 31 µM.

As for `COC(COc1cccc2ccccc12)C[N+](C)(C)CCO` (stereo unspecified), the Activity in assay [1] stood at 99%; in assay [2], 90%; in assay [4], 99%; in assay [5], 89%; in assay [6], 87%; in assay [7], 83%. In assay [3], the ID50 is over 40 µM.

As to `CCCCCCCCCCCCCCCCSCC(C[N+](C)(C)CCO)OCC` (stereo unspecified), the Activity in assay [1] was determined as 92%; in assay [2], 47%; in assay [4], 84%; in assay [5] it was 70%; in assay [6] it was 66%; in assay [7] it was 70%. The ID50 in assay [3] came out at 37 µM.

Regarding `CC1(C)OC[C@@H](C[N+](C)(C)CCO)O1`, the Activity was determined as 88% in assay [1]; 87% in assay [2]; 84% in assay [4]; 88% in assay [5]; 96% in assay [6]; 87% in assay [7]. In assay [3], this molecule yielded an ID50 of over 40 µM.

Take `CCCCCCCCCCCCCCCCSCC(C[N+](C)(C)CCO)OC` (stereo unspecified): the Activity amounted to 97% in assay [1]; 42% in assay [2]; 90% in assay [4]; 60% in assay [5]; 54% in assay [6]; 73% in assay [7]. Besides, in assay [3], the ID50 worked out at 27 µM.

Consider `CCCCCCCCCCCCCCCCCCSCC(C[N+](C)(C)CCCO)OC` (stereo unspecified), for which the Activity is 75% in assay [1]; 23% in assay [2]; 56% in assay [4]; 39% in assay [5]; 27% in assay [6]; 49% in assay [7]. Also, the ID50 in assay [3] is 5 µM.

For `CCCCCCCCCCCCCCCCC[C@@H]1OC[C@@H](C[N+](C)(C)CCCO)O1`, the Activity in assay [1] came to 94%; in assay [2], 19%; in assay [4], 90%; in assay [5], 56%; in assay [6], 43%; in assay [7], 70%. This molecule yielded an ID50 in assay [3] of 17 µM.

Regarding `CCCCCCCCCCCCCCCCOCC(C[N+](C)(C)CCO)OC` (stereo unspecified), the Activity in assay [1] turned out to be 107%; in assay [2] it was 29%; in assay [4], 95%; in assay [5] it was 64%; in assay [6], 42%; in assay [7] it was 87%. In addition, the ID50 in assay [3] was determined as 17 µM.

For the molecule `CCCCCCCCCCCCCCCCSCC(C[N+](C)(C)C)OC` (stereo unspecified), the Activity in assay [1] is 112%; in assay [2], 29%; in assay [4], 88%; in assay [5] it was 74%; in assay [6], 54%; in assay [7], 81%. The ID50 in assay [3] was 25 µM.
